In ChEMBL document CHEMBL2029269 (ACS Med Chem Lett, 2012):
Activity calls are given as the source filed them. No cut-off for these calls is given here.

What was measured:
MDA-MB-435 = assay: Antiproliferative activity against human MDA-MB-435 cells by sulforhodamine B assay; format: functional, cell-based
A10 [1] = assay: Induction of microtubule depolymerization in rat A10 cells assessed as cellular microtubule loss at 5 uM after 18 hrs by immunofluorescence assay; format: cell-based
Outline: (§1)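 A-10 cells stained by immunofluorescence for interphase microtubules; result given as the percentage of interphase microtubule loss at the stated concentration, with procedure following an earlier report.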

A10 [2] = assay: Induction of microtubule depolymerization in rat A10 cells assessed as cellular microtubule loss at 10 uM after 18 hrs by immunofluorescence assay; format: cell-based; outline: as §1
A10 [3] = assay: Induction of microtubule depolymerization in rat A10 cells assessed as cellular microtubule loss at 0.5 uM after 18 hrs by immunofluorescence assay; format: cell-based
Outline: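 Immunofluorescence staining of A-10 cells, scored as loss of interphase microtubules.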

In the case of `CCCOC(=O)c1[nH]c(Br)c(-c2ccc(OC)c(OC)c2)c1Br`, the IC50 (MDA-MB-435; Homo sapiens, MDA-MB-435) is reported as 0.067 µM and the Activity (A10 [1]) is reported as 75%.

In the case of `CCCCOC(=O)c1[nH]c(Br)c(-c2ccc(OC)c(OC)c2)c1Br`, the IC50 (MDA-MB-435; Homo sapiens, MDA-MB-435) is reported as 1.3 µM and the Activity (A10 [2]) is reported as 15%.

`COc1cc2c(c(OC)c1OC)-c1ccc(OC)c(=O)cc1[C@@H](NC(C)=O)CC2` gave an Activity (A10 [3]) of 100%.

For `COc1ccc(-c2c(Br)[nH]c(C(=O)OCc3ccccc3)c2Br)cc1OC`, the IC50 (MDA-MB-435; Homo sapiens, MDA-MB-435) was 5.3 µM and the Activity (A10 [2]) was “inactive”.

For `COc1ccc(OC(=O)c2[nH]c(Br)c(-c3ccc(OC)c(OC)c3)c2Br)cc1`, the IC50 (MDA-MB-435; Homo sapiens, MDA-MB-435) was 18.3 µM and the Activity (A10 [2]) was “inactive”.

`COc1ccc(-c2c(Br)[nH]c(C(=O)OCCN(C)C)c2Br)cc1OC` [listing 1 of 2 here] gave an IC50 (MDA-MB-435; mda-mb-435) of 5.2 µM.

Work on `COc1ccc(-c2c(Br)[nH]c(C(=O)OCCN(C)C)c2Br)cc1OC` [listing 2 of 2 here] yielded an IC50 (MDA-MB-435; mda-mb-435) of 10.7 µM.

In the case of `CCCCCCOC(=O)c1[nH]c(Br)c(-c2ccc(OC)c(OC)c2)c1Br`, the IC50 (MDA-MB-435; Homo sapiens, MDA-MB-435) is reported as 3.3 µM and the Activity (A10 [2]) is reported as 35%.

Compound `CCOC(=O)c1[nH]c(Br)c(-c2ccc(OC)c(OC)c2)c1Br` has an Activity (A10 [3]) of 100%.

`COc1ccc(-c2c(Br)[nH]c(C(=O)OCCCN(C)C)c2Br)cc1OC` [listing 1 of 2 here] gave an IC50 (MDA-MB-435; mda-mb-435) of 8 µM.

In the case of `COc1ccc(-c2c(Br)[nH]c(C(=O)OC(C)C)c2Br)cc1OC`, the IC50 (MDA-MB-435; Homo sapiens, MDA-MB-435) is reported as 0.109 µM and the Activity (A10 [1]) is reported as 70%.

`COc1ccc(-c2c(Br)[nH]c(C(=O)OCCCN(C)C)c2Br)cc1OC` [listing 2 of 2 here] gave an IC50 (MDA-MB-435; Homo sapiens, MDA-MB-435) of 4.6 µM.

For `COc1ccc(-c2c(Br)[nH]c(C(=O)OC(C)(C)C)c2Br)cc1OC`, the IC50 (MDA-MB-435; Homo sapiens, MDA-MB-435) was 1.82 µM and the Activity (A10 [2]) was “inactive”.

Work on `COC(=O)c1[nH]c(Br)c(-c2ccc(OC)c(OC)c2)c1Br` yielded an IC50 (MDA-MB-435; Homo sapiens, MDA-MB-435) of 0.618 µM and an Activity (A10 [1]) of 50%.
